The list is not random: actives were taken first. Their share in the collection is about 2.2%.
PHOSPHO1 block: blocks human PHOSPHO1 phosphatase activity; Q8TCT1; recombinant PHOSPHO1, absorbance phosphatase assay; inhibition, % at 13.3 µM; 290,000 tested, 1.1% active; AID 1565; in the data active = inhibition above about 60%
Target sequence (Q8TCT1 whole entry, looked up): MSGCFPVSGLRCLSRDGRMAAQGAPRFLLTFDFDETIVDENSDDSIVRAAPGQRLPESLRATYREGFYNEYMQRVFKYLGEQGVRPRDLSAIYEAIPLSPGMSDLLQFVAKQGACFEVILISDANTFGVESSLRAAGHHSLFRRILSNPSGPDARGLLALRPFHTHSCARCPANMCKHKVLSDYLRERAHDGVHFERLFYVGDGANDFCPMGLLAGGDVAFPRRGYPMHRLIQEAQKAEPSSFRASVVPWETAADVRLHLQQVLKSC
IMP-1 inh: inhibitors of Pseudomonas aeruginosa IMP-1 metallo-beta-lactamase. 290,000 tested, 0.45% active. inhibition, % at 5.6 µM. purified IMP-1, nitrocefin hydrolysis, epi-absorbance fluorescence;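 active = inhibition above the mean plus 3 SD of all compounds in the same screening run, cut at about 4.5% in these data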;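 also: 0% = IMP-1 with DMSO and 100% = DMSO wells lacking enzyme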
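System: Purified recombinant IMP-1 metallo-beta-lactamase enzyme | Measured by: Fluorescence quenching readout, ex 480/em 530 nm | Replication: Singlicate | Incubation: 15 min preincubation plus 25 min reaction at 25 °C | Evaluation: Percent inhibition from optical density relative to buffer-blank wells | Benchmarks: DMSO with and without IMP-1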
VIM-2 inh: blocks Pseudomonas aeruginosa VIM-2 metallo-beta-lactamase; purified VIM-2, nitrocefin hydrolysis, epi-absorbance fluorescence; inhibition, % at 5.6 µM; 290,000 tested, 0.89% active;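 active = inhibition above the mean of all tested compounds plus 3 SD, cutoff set per screening run, cut at about 7.5% in these data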;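 also: red hydrolysis product quenches plate fluorescence so inhibitors raise well fluorescence; 0% = enzyme with DMSO and 100% = DMSO without enzyme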
PvdQ acylase: P. aeruginosa PvdQ acylase inhibition. purified PvdQ acylase, fluorescence plate reader. inhibition, % at 10 µM. 340,000 tested, 0.063% active; in the data active = inhibition above about 30%, passing the limit was not always enough;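 also: 0% = vehicle neutral wells and 100% = reference inhibitor wells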
Yeast superoxide: lowers age-related superoxide in aged yeast cells | S. cerevisiae aged cells, superoxide DHE fluorescence; stronger effect = lower value | superoxide response (% of plate mean), % at 10 µM | 330,000 tested, 0.18% active | AID 2690;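 active = superoxide response under a set limit, about three screen SD below normal, cut at about 65% in these data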;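 also: yeast aged for seven days with compound at 30 °C before DHE staining; 100% = average MFI of all compound-treated wells on the plate with controls excluded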
Numbers without * were called inactive; nt = no result given; ! = not confirmed by another sample.

SMILES	PHOSPHO1 block	IMP-1 inh	VIM-2 inh	PvdQ acylase	Yeast superoxide
CCn1c(=O)c(C2=NS(=O)(=O)c3ccccc3N2)c(O)c2ccccc21	-2.2	nt	nt	nt	nt
COc1ccc(CC(=O)OCc2cc3ccc(C)cc3[nH]c2=O)cc1	61.4*	-3.4	-3.6	-10.5	104.1
C=CCn1c(=O)/c(=C2/SC(C)=C(C)N2CC)s/c1=C1/C(=O)N(CC)C(=S)N1c1ccccc1	100.3*	-0.2	0.3	9.6	92.4
O=C(NC(=S)NCCC1=CCCCC1)c1ccccc1Br	28.1	-2.4	24.7*	-13.0	82.2
COc1ccc(C(c2nnnn2C2CCCCC2)N2CCN(c3ccc(OC)cc3)CC2)cc1 (stereo not drawn)	24.7	-3.2	-4.2	-7.8	103.2
CCOc1ccc2nc3c(cc2c1)CN(CCCO)C(=NCCOC)S3	91.3*	-0.1	-0.5	-15.6	105.5
O=C(CCCn1cnc([N+](=O)[O-])n1)Nc1cccc2ccccc12	4.4	37.3*	0.8	-5.0	104.2
CN(CC(=O)Nc1n[nH]c(=S)s1)S(=O)(=O)c1cccc2cccnc12	60.4*	-3.4	-4.7	8.9	95.8
COC1=C(Nc2ccccc2)C(=O)c2ccccc2C1=O	13.3	3.3	10.4*	-20.4	113.9
COC(=O)CSC1=C(C#N)C(c2ccc(C)cc2)C2=C(CCCC2=O)N1 (stereo not drawn)	17.7	-3.9	-1.5	-7.4	98.2
COCCC(=O)N1CCCC(C(=O)c2ccccc2SC)C1 (stereo not drawn)	nt	18.7*	-2.2	-0.5	98.2
CC1(C)Cc2c(cnn2-c2ccc(F)cc2)C(NC(=O)c2ccc(=O)oc2)C1 (stereo not drawn)	61.0*	-2.5	-3.0	-4.8	101.2
CC1CCN(S(=O)(=O)c2ccc3c(c2)N(CC(=O)NCCN2C(C)CCCC2C)C(=O)CS3)CC1 (stereo not drawn)	12.6	-1.9	1.1	-17.1	98.8
Cc1ccccc1OCCn1cnc2cc([N+](=O)[O-])ccc2c1=O	28.1	-3.0	-2.1	-12.5	80.4
CC1CCc2nc3sc4c(c3c(N)c2C1)CCCC4 (stereo not drawn)	-5.1	-2.7	6.2	-15.6	105.5
COc1cc(NC(=O)COc2cc3oc(=O)cc(C)c3cc2Cl)cc(OC)c1OC	37.5	-1.5	0.8	-12.0	126.2
C=CC[C@@H](CC(=O)N(CCO)Cc1ccccc1)C(=O)N[C@H](COC(=O)[C@H](CC=C)CC(=O)OC(C)(C)C)Cc1c[nH]c2ccccc12	nt	nt	nt	-12.0	96.9
CCOc1ccc(CNC(=O)CCCOc2cc(=O)n(C)c3ccccc23)cc1	-6.7	-4.2	-1.3	-6.3	94.1
CCN(CC)C(=O)CSc1nnc2sc3ccccc3n12	62.1*	-1.7	-1.5	-7.3	96.2
O=C(O)c1ccc(Nc2c3ccccc3nc3ccccc23)cc1	28.6	-1.3	-2.2	-17.1	93.2
CCn1c2ccccc2c2cc(NC(=O)CSc3nnc(-c4ccccc4OC)n3N)ccc21	78.5*	-1.9	-3.2	20.3	117.9
COc1cc(C(=O)CSc2nnc(-c3ccc(O)cc3)n2CC2CCCO2)ccc1NC(C)=O (stereo not drawn)	79.2*	-3.7	-1.4	-2.0	73.6
CN(C(=O)c1ccc(F)cc1)c1ccccc1C(=O)NCc1ccccc1	33.5	-2.8	-2.7	-5.4	100.9
CCOc1cc(C)c(Cl)cc1S(=O)(=O)N1CCCC1	3.5	-1.2	-1.4	0.7	107.3
CCOC(=O)c1cnc2ccc(Br)cc2c1NCCCN1CCOCC1	nt	-4.4	3.5	-14.9	101.6
SMILES	PHOSPHO1 block	IMP-1 inh	VIM-2 inh	PvdQ acylase	Yeast superoxide
CCOC(=O)c1cnc2ccc(OC)cc2c1Nc1ccc2c(c1)OCCO2	6.2	-0.7	-6.4	8.9	101.9
O=[N+]([O-])c1ccc(N=Nc2ncc[nH]2)cc1	32.7	-3.8	-3.2	15.3	101.0
Cc1cc(C)c(S(=O)(=O)/N=C2/C=C(Sc3ncn[nH]3)C(=O)c3ccccc32)cc1C	69.1*	-3.2	-1.8	-2.3	144.0
Cc1csc(N2C(=O)C3C4CCC(O4)C3C2=O)n1 (stereo not drawn)	nt	nt	nt	-9.0	nt
Cc1ccc(S(=O)(=O)CCN2CCC(n3cccc3)CC2)cc1	42.1	0.0	1.0	6.1	103.7
COc1cccc(-n2ccnc2SCC(=O)NCc2ccccc2)c1	61.5*	-1.9	-2.3	-14.5	105.5
CCc1cccc2sc(N3CCN(C(=O)c4ccc([N+](=O)[O-])o4)CC3)nc12	nt	nt	nt	-9.5	95.5
Cc1cc2nc(C)c(Cl)c(=O)n2[nH]1	44.0	-2.6	1.8	-14.5	104.2
COc1ccc(-c2cc3c(=O)n(CC(=O)NCCCc4ccccc4)ncn3n2)cc1	33.4	14.8*	-0.2	-5.9	107.6
CCN(CC(=O)NCc1ccc(Cl)cc1)C(=O)CSCC(=O)Nc1cccc(C)c1	41.4	-3.0	-1.9	-1.6	111.1
Cc1ccc(N=Cc2c(C)[nH]n(-c3nc4ccccc4[nH]3)c2=O)cc1	-6.8	5.0*	-1.4	5.6	105.5
Cc1cc(N=NC(=O)c2ccccc2O)c2ccccc2c1O	69.5*	-2.4	-3.4	-0.7	103.8
CC(C)c1cc(NCC2CCCO2)n2c(nc3ccccc32)c1C#N (stereo not drawn)	16.8	-1.6	9.9*	-8.3	103.4
COc1cccc(C2=NOC(C(=O)NCc3ccccn3)C2)c1 (stereo not drawn)	60.5*	-3.1	-3.0	9.8	111.0
Cc1ccc(C)c(NC(=S)N2CCC(NC(=O)c3ccccc3)CC2)c1	-54.4	-1.0	-3.7	-25.9	92.1
Cc1ccc(S(=O)(=O)N2CCN=C2SC(C)c2ccccc2)cc1 (stereo not drawn)	37.0	-2.6	-0.8	-8.0	87.5
COc1ccccc1-c1nc(SCC(=O)Nc2cc(C)on2)c2c(=O)n(C)c(=O)n(C)c2n1	65.4*	-4.0	0.0	-13.3	95.7
CCOC(=O)N1CCN(c2ccncc2S(=O)(=O)N2CCCCC2)CC1	17.4	0.7	1.6	-10.4	98.0
CCCCNC(=O)OCC(CC)NC(=O)OCC(C)C (stereo not drawn)	58.3	8.7*	-4.2	-13.0	115.1
Cc1ccc2[nH]c(=O)c(C(c3nnnn3CC3CCCO3)N3CCCc4ccccc43)cc2c1 (stereo not drawn)	85.5*	-3.5	-2.7	-3.2	90.5
Cc1ccc(N2CC(O)(c3cccs3)[N+]3=C2CCCC3)cc1 (stereo not drawn)	60.9*	0.2	0.1	-5.7	102.0
COC(=O)c1c(/N=C/N(C)C)sc2c1CCN(c1ncc(C(F)(F)F)cc1Cl)C2	18.1	5.0*	-1.0	-8.8	86.2
CC(=O)N1CCN(c2nc(-c3ccco3)c3c(c2C#N)CC(C)(C)SC3)CC1	86.5*	-1.3	-0.2	-2.5	114.2
Cc1ccc(C(=O)CSc2nc3cc(S(=O)(=O)N4CCOCC4)ccc3o2)cc1	68.0*	-4.0	-2.3	13.1	115.8
COc1ccc(C(=O)Nc2nnc(SCC(=O)NCc3ccco3)s2)c(OC)c1	17.4	-1.5	11.1*	-12.4	100.5
c1ccc(-c2nn3c(-c4ccco4)nnc3s2)nc1	48.3	-4.3	9.7*	-6.8	87.5
COc1cc(S(=O)(=O)Nc2ccccc2C(=O)N2CCCCC2)ccc1NC(C)=O	nt	nt	nt	-3.3	98.3

Bioassay records from PubChem.
